Screening results deposited in PubChem by Johns Hopkins Ion Channel Center.
MrgX1 agonist – activates human MrgX1 receptor signaling; AID 588627; MrgX1-HEK293 cells, Fluo-4 calcium fluorescence, agonist mode; stronger effect = higher value; 0.44% of 310,000 active; Q96LB2; B-score at 10 µM;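 active means calcium response B-score plate-corrected fluorescence ratio at least 3 library SD, with starting fluorescence B-score inside 5 SD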
Target sequence (Q96LB2 whole entry, looked up): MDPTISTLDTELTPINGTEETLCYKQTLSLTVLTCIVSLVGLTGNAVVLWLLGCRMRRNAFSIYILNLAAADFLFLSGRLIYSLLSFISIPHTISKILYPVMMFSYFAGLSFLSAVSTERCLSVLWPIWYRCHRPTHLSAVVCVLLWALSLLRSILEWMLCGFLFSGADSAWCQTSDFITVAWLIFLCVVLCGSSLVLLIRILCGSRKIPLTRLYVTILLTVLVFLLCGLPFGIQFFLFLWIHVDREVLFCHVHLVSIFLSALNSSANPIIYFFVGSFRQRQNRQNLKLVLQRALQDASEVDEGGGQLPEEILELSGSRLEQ
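Assay system: stable human MrgX1 HEK293 cell line. Quantity: 15,000 cells per well. Schedule: cells plated overnight, dye loaded 0.5 h 37 °C, 0.5 h room temperature. Detection: Fluo-4 NW calcium-flux fluorescence, kinetic read. Read-out basis: peak-minus-minimum fluorescence over baseline, converted to B scores. Control set: positive and negative control wells on each plate.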
RGS4 block – human RGS4 inhibition. HEK293 M3R/RGS4 inducible, Fluo-4 calcium flux; stronger effect = higher value; triggered by carbachol at its EC20. AID 463165. P49798. B-score at 10 µM. 0.45% of 310,000 active;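 active means B-score, a plate-corrected calcium signal, over three deviations above library mean, with baseline fluorescence within five deviations of library mean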;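 further: RGS4 expression induced by doxycycline in cells with stable M3 receptor; B-score is computed from the integrated fluorescence ratio over baseline after carbachol; higher B-score means a larger calcium signal and so more RGS4 inhibition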
Target sequence (P49798 whole entry, looked up): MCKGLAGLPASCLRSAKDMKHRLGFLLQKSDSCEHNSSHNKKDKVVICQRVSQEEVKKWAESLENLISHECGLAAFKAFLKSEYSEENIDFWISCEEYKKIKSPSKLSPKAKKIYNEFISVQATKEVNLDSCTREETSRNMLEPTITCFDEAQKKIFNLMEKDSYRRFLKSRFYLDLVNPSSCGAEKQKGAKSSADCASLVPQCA
MrgX1 antag – blocks BAM8-22 activation of human MrgX1 receptor; MRGX1-HEK293 calcium flux, Fluo-4, BAM8-22 antagonism; stronger effect = lower value; B-score at 10 µM; 1.3% of 310,000 active; Q96LB2;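 active means calcium-response B-score plate-corrected more than 3 library SD below zero, starting fluorescence within 5 deviations, no agonist response on first addition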;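 further: peak minus trough fluorescence over baseline after final BAM8-22 challenge near maximal dose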
Kir21 inh – Kir2.1 (mouse) channel inhibition; HEK293-Kir2.1, FluxOR thallium flux fluorescence; stronger effect = lower value; P35561; 0.85% of 310,000 active; B-score at 10 µM;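 active means fluorescence ratio B-score at or below minus 3 SD of library scores, with starting-brightness B-score within 2 SD, cut at about -4.2 in these data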;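 further: channel flux triggered by added potassium and thallium sulfate stimulus; B-score of peak minus minimum fluorescence over baseline after thallium stimulus; more negative B-score means stronger Kir2.1 block with less thallium influx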
RGS4 pot – potentiators or activators of RGS4; HEK293 M3R/inducible RGS4, carbachol calcium flux Fluo4; stronger effect = lower value; B-score at 10 µM; 0.92% of 310,000 active; AID 463111;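 active means B-score of the integrated calcium signal more than 4 SD below the library mean, with starting fluorescence not abnormally high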;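 further: negative B-score means reduced calcium response which marks RGS4 activation or potentiation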
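Assay system: HEK293 FlpIn-TREx cells, stable M3R, doxycycline-inducible RGS4 / Probe or stimulus: carbachol, ECmax concentration / Times: overnight RGS4 induction, 30 min dye load 37 °C, 20 min compound RT / Signal: kinetic calcium fluorescence imaging with Fluo4-AM dye, 2 µM / Measure: Agonist-evoked peak-minus-minimum fluorescence over baseline, integrated ratio, B score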
MrgX1 allo act – allosterically activates human MrgX1 receptor signaling. Q96LB2. MrgX1-HEK293, Fluo-4 calcium flux, FDSS; stronger effect = higher value. B-score at 10 µM. 0.63% of 310,000 active. AID 588675;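 active means plate-corrected calcium response at least 3 library SD above typical, normal starting fluorescence, not activating the receptor alone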;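 further: compound read alongside a low EC10 to EC30 dose of BAM8-22 agonist; peak minus trough fluorescence over baseline measured at the second addition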
Numbers without * were called inactive. Sampled rows, rich in hits. Any-hit rate of the full collection: about 4.1%.

COc1ccc(CN(C)S(=O)(=O)c2nnc(NC(=O)c3ccccc3)s2)cc1OC was read as MrgX1 agonist inactive, RGS4 block inactive, MrgX1 antag inactive, Kir21 inh -0.39, RGS4 pot inactive and MrgX1 allo act inactive.
For Fc1ccc(C(CCNCc2cccs2)c2ccco2)cc1 (centres undefined) the results were MrgX1 agonist inactive, RGS4 block inactive, MrgX1 antag inactive, Kir21 inh -4.5*, RGS4 pot inactive and MrgX1 allo act inactive.
For Cc1ccc(-c2nn(-c3ccccc3)cc2/C=C2\SC(=S)N(CC(=O)O)C2=O)cc1 the results were MrgX1 agonist inactive, RGS4 block inactive, MrgX1 antag inactive, Kir21 inh -0.5, RGS4 pot inactive and MrgX1 allo act inactive.
Screening C=CCn1c(SCC(=O)NCC2CCCO2)nc2scc(-c3ccccc3)c2c1=O (centres undefined) returned MrgX1 agonist inactive, RGS4 block inactive, MrgX1 antag -5.2*, Kir21 inh -1.2, RGS4 pot inactive and MrgX1 allo act inactive.
CC(C)CC(=O)Nc1nnc(S(=O)(=O)N2c3ccccc3CC2C)s1 (centres undefined) was read as MrgX1 agonist inactive, RGS4 block inactive, MrgX1 antag inactive, Kir21 inh 0.08, RGS4 pot inactive and MrgX1 allo act inactive.
For COc1ccc([N+](=O)[O-])cc1NC(=O)Cc1noc2ccccc12 the results were MrgX1 agonist inactive, RGS4 block inactive, MrgX1 antag -9.7*, Kir21 inh -0.04, RGS4 pot inactive and MrgX1 allo act inactive.
`COc1ccc(CCNC(=O)c2cccc(C(=O)NCCc3ccc(OC)cc3)n2)cc1` gave MrgX1 agonist inactive, RGS4 block inactive, MrgX1 antag -4.8*, Kir21 inh 0.86, RGS4 pot inactive and MrgX1 allo act inactive.
For c1ccc2c(c1)ncn2-c1ccc(-c2ccnc3ncnn23)cc1 the results were MrgX1 agonist inactive, RGS4 block inactive, MrgX1 antag inactive, Kir21 inh -3.9, RGS4 pot inactive and MrgX1 allo act inactive.
For N#C/C(=C\c1ccc([N+](=O)[O-])o1)c1nc2ccccc2[nH]1 the results were MrgX1 agonist inactive, RGS4 block inactive, MrgX1 antag -4.5*, Kir21 inh -2, RGS4 pot inactive and MrgX1 allo act inactive.
Screening C(=C\c1ccccc1)/CSc1nnc(-c2cnccn2)n1Cc1ccco1 returned MrgX1 agonist inactive, RGS4 block inactive, MrgX1 antag inactive, Kir21 inh -5.3*, RGS4 pot inactive and MrgX1 allo act inactive.
Screening Cc1ccc(S(=O)(=O)N2[C@@H](c3ccc(F)cc3)C(C(=O)O)=CC[C@H]2c2ccc3c(c2)OCO3)cc1 returned MrgX1 agonist inactive, MrgX1 antag inactive and MrgX1 allo act 9.5*.
`COC(=O)CN1C(=O)N/C(=C/c2ccc(OC)cc2)C1=O` gave MrgX1 agonist 43*, RGS4 block inactive, MrgX1 antag inactive, Kir21 inh 0.18, RGS4 pot inactive and MrgX1 allo act inactive.
Screening O=C(COc1ccccc1)N1CCN(S(=O)(=O)c2ccc(Cl)cc2)CC1 returned MrgX1 agonist inactive, RGS4 block inactive, MrgX1 antag inactive, Kir21 inh -2.7, RGS4 pot inactive and MrgX1 allo act inactive.
Screening O=C(O)CN1C(=O)/C(=C/C=C/c2ccccc2)SC1=S returned MrgX1 agonist inactive, RGS4 block inactive, MrgX1 antag inactive, Kir21 inh -0.08, RGS4 pot inactive and MrgX1 allo act inactive.
CCc1nc(NC(C)C)c2oc3ccccc3c2n1 was read as MrgX1 agonist inactive, RGS4 block inactive, MrgX1 antag inactive, Kir21 inh -0.86, RGS4 pot inactive and MrgX1 allo act inactive.
For COc1ccccc1C(CNC(=O)C(C)Oc1ccc(Br)cc1)N1CCCC1 (centres undefined) the results were MrgX1 agonist inactive, RGS4 block inactive, MrgX1 antag inactive, Kir21 inh -5.8*, RGS4 pot inactive and MrgX1 allo act inactive.
Screening CC1(C)NC(=O)N(CCOCCOc2ccccc2-c2ccccc2)C1=O returned MrgX1 agonist inactive, RGS4 block inactive, MrgX1 antag inactive, Kir21 inh -5.4*, RGS4 pot inactive and MrgX1 allo act inactive.
O=C1Nc2ccccc2/C1=C/c1cnc(-c2ccccc2)[nH]1 was read as MrgX1 agonist inactive, RGS4 block inactive, MrgX1 antag inactive, Kir21 inh -1.6, RGS4 pot -7* and MrgX1 allo act inactive.
Screening Cc1ccc(/C(C#N)=C\c2ccc(N3CCOCC3)o2)cc1 returned MrgX1 agonist inactive, RGS4 block inactive, MrgX1 antag inactive, Kir21 inh -0.68, RGS4 pot inactive and MrgX1 allo act inactive.
O/C(=C\c1nc2ccccc2nc1/C=C(\O)c1ccccc1)c1ccccc1 was read as MrgX1 agonist inactive, RGS4 block inactive, MrgX1 antag inactive, Kir21 inh -0.39, RGS4 pot inactive and MrgX1 allo act 14*.
`CCOc1ccc(NCc2cccn2-c2nnc(N3CCC(C(=O)NCCCN4CCCCC4C)CC3)s2)cc1` (centres undefined) gave MrgX1 agonist inactive, RGS4 block inactive, MrgX1 antag inactive, Kir21 inh -0.18, RGS4 pot inactive and MrgX1 allo act inactive.
C=CCNCCOc1ccccc1-c1ccccc1 was read as MrgX1 agonist inactive, RGS4 block inactive, MrgX1 antag inactive, Kir21 inh -1.3, RGS4 pot inactive and MrgX1 allo act inactive.
Screening CN(C)C(=O)N1CCC(C(=O)NCc2ccc(F)cc2Cl)CC1 returned MrgX1 agonist inactive, RGS4 block inactive, MrgX1 antag inactive, Kir21 inh 0.68, RGS4 pot inactive and MrgX1 allo act inactive.
`CC(C)CCn1c(COc2ccccc2)n[nH]c1=S` gave MrgX1 agonist inactive, RGS4 block inactive, MrgX1 antag inactive, Kir21 inh -1.3, RGS4 pot -7.1* and MrgX1 allo act inactive.
CN1CCCc2cc3c(C(F)(F)F)cc(=O)oc3nc21 was read as MrgX1 agonist inactive, RGS4 block inactive, MrgX1 antag inactive, Kir21 inh -7.1, RGS4 pot -8* and MrgX1 allo act inactive.
Screening C/C(=N\N=C1/NC(=O)C(C)S1)c1ccc([N+](=O)[O-])cc1 (centres undefined) returned MrgX1 agonist inactive, RGS4 block inactive, MrgX1 antag inactive, Kir21 inh -0.24, RGS4 pot inactive and MrgX1 allo act inactive.
`CC(=O)Nc1ccc(/C(C)=N/Nc2nc(Nc3ccccc3)nc(N3CCOCC3)n2)cc1` gave MrgX1 agonist inactive, RGS4 block inactive, MrgX1 antag inactive, Kir21 inh -1.3, RGS4 pot inactive and MrgX1 allo act inactive.
`CCS(=O)(=O)c1ncc(Cl)c(C(=O)Nc2ccc(C)cc2)n1` gave MrgX1 agonist inactive, RGS4 block inactive, MrgX1 antag inactive, Kir21 inh -5*, RGS4 pot inactive and MrgX1 allo act inactive.
